The values that follow come from paper PMC6117112 (ACS chemical biology, 2018).

Each structure is given as a SMILES string. Where two headings read alike, the source gives them in different places.

In general, IC50 refers to the concentration that inhibits the measured activity by half. Low values mean greater potency in that assay, high ones weaker potency in that assay.

Data set [1] is described as follows: MTT cytotoxicity assay in A549 cells, in the dark. It is filed as cell-based. Conditions: human. In general terms: Tetrazolium assays rely on reduction of a dye to a coloured formazan, in cell work by metabolically active cells.
The nature of data set [2]: MTT cytotoxicity assay in HUVECs, in the dark. It is filed as cell-based, human. Conditions: human, HUVECs (human umbilical vein endothelial cells).
The format of data set [3] is cell-based. Conditions: human, HUVECs (human umbilical vein endothelial cells).
In the next data set the test system is A549 cells. Put plainly: Mitochondrial bioenergetics. It is filed as cell-based, human. The method in brief:
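Seeded 20,000 cells/well 24 h before, then 4 h with vehicle (0.4% DMSO) or test compound (0.1, 1.0, 10 μM). One plate blue-LED illuminated 1 h at 37 °C, the other kept dark. XF base medium with 1 mM pyruvate, 2 mM glutamine, 25 mM glucose, pH 7.4; 30 min at 37 °C, no CO2. OCR over 80 min after oligomycin, FCCP, then rotenone/antimycin A (each 1.0 μM). Three experiments × 8 replicates; mean ±SEM; one-way ANOVA, Tukey.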

The format of data set [4] is cell-based. Conditions: human, A549 cells.
Another data set deals with HUVECs. As to the kind of experiment: MTT cytotoxicity assay in HUVECs, in the dark. It is filed as cell-based, human. Conditions: HUVECs, non-illuminated.
The test system of the next data set is mitochondria. Conditions: cited from earlier work.
Where [5] appears, read: 10 μM, after 1 h of illumination to induce CO release.

Regarding `O=C(NCC[P+](c1ccccc1)(c1ccccc1)c1ccccc1)c1ccc(-c2oc3cc4ccccc4cc3c(=O)c2O)cc1.[Br-]` [Compound 2, (2-(4-(3-hydroxy-4-oxo-4H-benzo[g]chromen-2-yl)benzamido)ethyl)triphenylphosphonium bromide], the IC50 in data set [1] is 14.1 ± 2.7 µM. Also, the IC50 in data set [2] was found to be 1.51 ± 1.4 µM. Half-maximal inhibition in data set [3] (IC50) required 3.78 ± 1.5 µM. For the same compound, in the data set with A549 cells (setting [5]), the “ATP production (OCR)” value is “decreased”, the “basal respiration (OCR)” value was “decreased”, the “maximal respiration (OCR)” value is listed as “decreased” and the “reserve capacity (OCR)” value is on record as “decreased”. Besides, the “concentration needed to produce significant changes in bioenergetics parameters” value with A549 cells (light-triggered CO release) was found to be 10 µM. Besides, the IC50 in data set [4] was determined as 4.6 ± 3.6 µM.
Consider `O=C(NCCCCCCCC[P+](c1ccccc1)(c1ccccc1)c1ccccc1)c1ccc(-c2oc3cc4ccccc4cc3c(=O)c2O)cc1` [Compound 3, (8-(4-(3-hydroxy-4-oxo-4H-benzo[g]chromen-2-yl)benzamido)octyl)triphenylphosphonium bromide], for which the IC50 in data set [1] was 8.48 ± 4 µM; in data set [2], 8.4 ± 3.6 µM.
Consider `O=C(NCC[P+](c1ccccc1)(c1ccccc1)c1ccccc1)c1ccc(C(=O)Oc2cc3ccccc3cc2C(=O)O)cc1.[Br-]` [Compound 4, (2-(4-(((3-carboxynaphthalen-2-yl)oxy)carbonyl)benzamido)ethyl)triphenylphosphonium bromide], for which the IC50 in data set [1] and in data set [3] was over 100 µM each time. In addition, the “cytotoxicity (MTT), result in words” value in the data set with HUVECs is on record as “no cytotoxicity”.
Take `O=C(NCCCCCCCC[P+](c1ccccc1)(c1ccccc1)c1ccccc1)c1ccc(C(=O)Oc2cc3ccccc3cc2C(=O)O)cc1` [Compound 5, (8-(4-(((3-carboxynaphthalen-2-yl)oxy)carbonyl)benzamido)octyl)triphenylphosphonium bromide]: the IC50 in data set [1] is 69.1 ± 11 µM; in data set [2], 90 ± 7.5 µM.
As to `O=C(O)CC[P+](c1ccccc1)(c1ccccc1)c1ccccc1.[Br-]` [TPPBr, 2-carboxyethyl-triphenylphosphonium bromide, reference compound], the IC50 in data set [1], in data set [2] and in data set [3] was over 100 µM throughout. Further, the “changes in the mitochondrial bioenergetics profile” value in the data set on A549 cells (0.1–10 μM, illuminated or non-illuminated cells) is on record as “no significant changes”.
In the case of `O=c1cc(-c2ccccc2)oc2cc(O)c(O)c(O)c12` [baicalein], the “effect on mitochondrial bioenergetics” value in the data set on mitochondria is listed as “decreases ATP-production via uncoupling of mitochondrial membranes”.
Consider `O=c1c(O)c(-c2ccc(O)c(O)c2)oc2cc(O)cc(O)c12` [quercetin], for which, in the data set on mitochondria, the “effect on mitochondrial bioenergetics” value was “increases basal respiration, maximal respiration, ATP-linked respiration and the reserve capacity of mitochondria”.
